Data on 13 molecules can be found in ChEMBL document CHEMBL4308848, “Molecular Basis for the N-Terminal Bromodomain-and-Extra-Terminal-Family Selectivity of a Dual Kinase-Bromodomain Inhibitor” (J Med Chem, 2018).

pIC50, pKd: −log10 of the molar value. Active and inactive are the calls of the source. The rule behind the calls is not given here.

In data set [1] the target is T1, Bromodomain-containing protein 4 (Homo sapiens, UniProt O60885). Description: Inhibition of BRD4 bromodomain 1 in human A549 cells assessed as reduction in TNFalpha-induced NFkappaB transcription at 1 to 25 uM after 8 hrs by bright-glo luciferase reporter gene assay relative to control. The class given is cell-based. An outline of the steps:
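A549-NF-κB-luc cells (DMEM, 10% FBS, hygromycin) were dosed with serial compound dilutions at 0.5% final DMSO. TNF-α (15 ng/mL final) was added 30 min after dosing. Bright-Glo luciferase luminescence was read 8 h later. Activity is expressed as percent NF-κB activity, as means ± SEM of three biological experiments, each with three technical replicates.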

Data set [2] addresses T2, Bromodomain-containing protein 3 (Homo sapiens, UniProt Q15059). Description: Inhibition of human 6x-His-tagged BRD3 bromodomain 2 expressed in Escherichia coli.
In data set [3] the target is T3, Bromodomain-containing protein 2 (Homo sapiens, UniProt P25440). Description: Inhibition of human 6x-His-tagged BRD2 bromodomain 2 expressed in Escherichia coli.
T3 sequence (P25440 whole entry): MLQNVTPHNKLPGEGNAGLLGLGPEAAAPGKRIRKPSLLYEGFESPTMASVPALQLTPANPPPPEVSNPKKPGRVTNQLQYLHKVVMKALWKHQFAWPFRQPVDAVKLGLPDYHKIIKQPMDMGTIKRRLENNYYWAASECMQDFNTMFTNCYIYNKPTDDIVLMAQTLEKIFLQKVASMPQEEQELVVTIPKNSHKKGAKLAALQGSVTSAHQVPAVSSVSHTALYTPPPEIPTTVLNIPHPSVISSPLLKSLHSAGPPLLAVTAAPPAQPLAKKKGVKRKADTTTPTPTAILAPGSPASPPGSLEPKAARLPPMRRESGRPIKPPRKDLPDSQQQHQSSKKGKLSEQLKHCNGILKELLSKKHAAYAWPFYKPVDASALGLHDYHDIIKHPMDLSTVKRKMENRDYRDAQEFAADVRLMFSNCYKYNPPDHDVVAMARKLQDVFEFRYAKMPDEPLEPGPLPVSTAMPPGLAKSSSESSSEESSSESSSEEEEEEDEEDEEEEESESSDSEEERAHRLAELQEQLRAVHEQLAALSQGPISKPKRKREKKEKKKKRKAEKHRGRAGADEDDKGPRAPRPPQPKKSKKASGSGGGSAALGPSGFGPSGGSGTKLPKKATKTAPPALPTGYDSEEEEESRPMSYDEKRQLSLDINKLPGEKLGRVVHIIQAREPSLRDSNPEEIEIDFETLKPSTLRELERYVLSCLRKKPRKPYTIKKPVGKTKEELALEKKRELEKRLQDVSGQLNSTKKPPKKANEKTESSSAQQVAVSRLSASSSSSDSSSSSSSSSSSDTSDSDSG
Data set [4] deals with T2, Bromodomain-containing protein 3. Briefly: Inhibition of BRD3 N-terminal bromodomain 1 (unknown origin) expressed in Escherichia coli Bl21(DE3) by alpha-screen assay. For orientation: Alpha assays give light when donor and acceptor beads are brought close together.
The target of data set [5] is T4, Bromodomain testis-specific protein (Homo sapiens, UniProt Q58F21). Description: Inhibition of BRDT N-terminal bromodomain 1 (unknown origin) expressed in Escherichia coli Bl21(DE3) by alpha-screen assay.
Data set [6] addresses T1, Bromodomain-containing protein 4. Description: Inhibition of BRD4 C-terminal bromodomain 2 (unknown origin) expressed in Escherichia coli Bl21(DE3) by alpha-screen assay.
The target is the same in data set [7]. Description: Inhibition of BRD4 N-terminal bromodomain 1 (unknown origin) expressed in Escherichia coli Bl21(DE3) by alpha-screen assay.
The target in data set [8] is T2, Bromodomain-containing protein 3. Description: Inhibition of BRD3 C-terminal bromodomain 2 (unknown origin) expressed in Escherichia coli Bl21(DE3) by alpha-screen assay.
For data set [9], the target named is T3, Bromodomain-containing protein 2. Description: Inhibition of BRD2 N-terminal bromodomain 1 (unknown origin) expressed in Escherichia coli Bl21(DE3) by alpha-screen assay.
For data set [10] the target is unchanged. Briefly: Inhibition of BRD2 C-terminal bromodomain 2 (unknown origin) expressed in Escherichia coli Bl21(DE3) by alpha-screen assay.
The target in data set [11] is T4, Bromodomain testis-specific protein.
The target of data set [12] is T1, Bromodomain-containing protein 4. Description: Inhibition of BRD4 bromodomain 1 in human MM1S cells assessed as reduction in c-myc levels at 0.1 to 30 uM by Western blot analysis. The class given is cell-based. An outline of the steps: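 MM.1S cells in RPMI-1640/10% FBS were seeded at 10^6 per well and exposed for 6 h to 0.1–30 μM compound. Lysates were run on 12.5% SDS-PAGE and blotted for c-Myc, with GAPDH as loading control. Detection by HRP secondary and ECL on X-ray film.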

Data set [13] has the same target. Briefly: Binding affinity to BRD4 bromodomain 1 (unknown origin) expressed in Escherichia coli Bl21(DE3) by isothermal-titration calorimetry.
Data set [14] has the same target. Briefly: Displacement of BI-BODIPY from BRD4 C-terminal bromodomain 2 (unknown origin) expressed in Escherichia coli Bl21(DE3) by fluorescence polarization assay. An outline of the steps:
(§1)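 Fluorescence anisotropy in 50 mM HEPES, 100 mM NaCl, 4 mM CHAPS pH 7.4, with 15 nM BI-BODIPY tracer and bromodomain set at 80% tracer bound. […] Percent bound was determined where displacement was incomplete.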
In general terms: Fluorescence polarisation rises when a labelled molecule tumbles more slowly, as on binding a larger partner.

Data set [15] deals with Mitogen-activated protein kinase 14 (Homo sapiens) (UniProt Q16539). Description: Inhibition of p38alpha in human MM1S cells assessed as reduction in MSK1 phosphorylation at T581 at 0.1 to 30 uM by Western blot analysis. The class given is cell-based. (In general: Immunoblotting shows a protein as a band on a membrane.)
Sequence of Mitogen-activated protein kinase 14 (Homo sapiens) (Q16539 whole entry): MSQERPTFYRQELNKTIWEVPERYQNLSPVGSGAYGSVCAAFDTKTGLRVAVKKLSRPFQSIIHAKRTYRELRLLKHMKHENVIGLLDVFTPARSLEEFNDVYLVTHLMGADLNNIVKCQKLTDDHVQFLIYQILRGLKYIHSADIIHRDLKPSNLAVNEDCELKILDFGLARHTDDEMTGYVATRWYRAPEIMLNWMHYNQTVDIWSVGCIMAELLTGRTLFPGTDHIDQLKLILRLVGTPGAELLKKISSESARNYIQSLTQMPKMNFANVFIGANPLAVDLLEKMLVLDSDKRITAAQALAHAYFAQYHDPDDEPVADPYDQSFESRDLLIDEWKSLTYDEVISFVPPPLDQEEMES
Data set [16] addresses T1, Bromodomain-containing protein 4.
Data set [17] concerns A549. Briefly: Cytotoxicity against human A549 cells assessed as reduction in cell viability at 0.5 to 50 uM after 8 hrs by Alamar blue assay. The class given is cell-based. The settings on record: a549, 8 h. An outline of the steps: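 A549-NF-κB-luc cells in DMEM/10% FBS with hygromycin were dosed with serially diluted compound at 0.5% final DMSO. TNF-α (15 ng/mL final) was added 30 min after dosing, and viability was read by Alamar Blue in parallel with the 8 h luciferase read. Three biological × three technical replicates.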

Data set [18] deals with T4, Bromodomain testis-specific protein. Description: Displacement of BI-BODIPY from BRDT C-terminal bromodomain 2 (unknown origin) expressed in Escherichia coli Bl21(DE3) by fluorescence polarization assay. An outline of the steps:
as §1

For data set [19] the target is unchanged. The source holds these as a separate data set.
Data set [20] addresses Mitogen-activated protein kinase 14 (Homo sapiens) (UniProt Q16539). Description: Inhibition of p38alpha in human MM1S cells assessed as reduction in MSK1 phosphorylation at T581 up to 10 uM by Western blot analysis. The class given is cell-based.
Data set [21] deals with A549. Description: Cytotoxicity against human A549 cells assessed as reduction in cell viability at 10 to 25 uM after 8 hrs by Alamar blue assay. The class given is cell-based. The settings on record: a549, 8 h. An outline of the steps: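 Viability of A549-NF-κB-luc cells was measured by Alamar Blue colorimetric staining, run in parallel with the luciferase reporter. Cells were dosed with serial compound dilutions at 0.5% final DMSO, TNF-α (15 ng/mL) was added 30 min after dosing, and the read was at 8 h.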

For data set [22], the target named is T1, Bromodomain-containing protein 4. The settings on record: A549, 10 uM.
Data set [23] has the same target. The settings on record: A549, 1 uM.
In data set [24] the target is Histone acetyltransferase p300 (Homo sapiens) (UniProt Q09472). Description: Inhibition of human P300 (1040 to 1161 residues) expressed in bacterial expression system at 10 uM relative to control.
Data set [25] has as its target SWI/SNF-related matrix-associated actin-dependent regulator of chromatin subfamily A member 4 (Homo sapiens) (UniProt P51532). Briefly: Inhibition of human SMARCA4 expressed in HEK293 cells at 10 uM relative to control. Format: cell-based.
Data set [26] has as its target SWI/SNF-related matrix-associated actin-dependent regulator of chromatin subfamily A member 2 (Homo sapiens) (UniProt P51531). Description: Inhibition of human SMARCA2 (1377 to 1486 residues) (unknown origin) expressed in bacterial expression system at 10 uM relative to control.
The target in data set [27] is T4, Bromodomain testis-specific protein. Briefly: Inhibition of human BRDT bromodomain 1 expressed in HEK293 cells at 10 uM relative to control. Format: cell-based.
In data set [28] the target is Histone acetyltransferase KAT2B (Homo sapiens) (UniProt Q92831). Description: Inhibition of human PCAF (715 to 831 residues) expressed in bacterial expression system at 10 uM relative to control.
Sequence of Histone acetyltransferase KAT2B (Homo sapiens) (Q92831 whole entry, looked up, the tested form may be a part): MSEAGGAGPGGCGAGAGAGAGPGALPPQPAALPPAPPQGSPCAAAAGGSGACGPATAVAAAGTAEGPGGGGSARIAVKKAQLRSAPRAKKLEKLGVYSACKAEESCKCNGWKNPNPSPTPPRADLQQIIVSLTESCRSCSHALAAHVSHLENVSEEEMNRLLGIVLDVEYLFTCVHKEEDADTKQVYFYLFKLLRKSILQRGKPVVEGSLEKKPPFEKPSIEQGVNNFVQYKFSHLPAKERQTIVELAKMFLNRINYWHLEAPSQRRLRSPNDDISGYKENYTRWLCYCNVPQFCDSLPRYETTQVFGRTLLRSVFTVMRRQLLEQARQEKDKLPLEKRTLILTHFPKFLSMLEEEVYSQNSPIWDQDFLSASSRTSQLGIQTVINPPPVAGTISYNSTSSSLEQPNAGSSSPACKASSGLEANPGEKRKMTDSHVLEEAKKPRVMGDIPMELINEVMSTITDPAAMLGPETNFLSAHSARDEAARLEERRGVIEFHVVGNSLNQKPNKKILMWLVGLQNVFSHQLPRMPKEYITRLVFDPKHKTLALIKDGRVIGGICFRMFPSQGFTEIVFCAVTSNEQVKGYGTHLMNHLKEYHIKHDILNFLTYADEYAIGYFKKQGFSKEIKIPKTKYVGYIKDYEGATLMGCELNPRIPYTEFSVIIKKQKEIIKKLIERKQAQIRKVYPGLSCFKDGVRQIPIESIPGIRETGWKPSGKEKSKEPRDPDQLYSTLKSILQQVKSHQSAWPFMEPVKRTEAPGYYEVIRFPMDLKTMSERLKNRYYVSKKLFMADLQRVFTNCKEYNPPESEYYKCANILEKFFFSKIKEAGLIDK
In data set [29] the target is T4, Bromodomain testis-specific protein. Briefly: Binding affinity to human BRDT bromodomain 1 (unknown origin) expressed in Escherichia coli Bl21(DE3) at 12.5 to 100 uM by protein-observed fluorine NMR method. An outline of the steps:
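5-Fluorotryptophan-labeled bromodomain expressed in E. coli Bl21(DE3)+pRARE in defined medium with 5-fluoroindole, induced with 1 mM IPTG at 20 °C, Ni-purified. 19F NMR with 40−50 μM protein in 50 mM TRIS, 100 mM NaCl, 5% D2O pH 7.4, 0.05% DMSO, across varying ligand concentrations. Referenced to trifluoroacetate; 0.7 s relaxation delay, 90° flip.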

T2 sequence (Q15059 whole entry): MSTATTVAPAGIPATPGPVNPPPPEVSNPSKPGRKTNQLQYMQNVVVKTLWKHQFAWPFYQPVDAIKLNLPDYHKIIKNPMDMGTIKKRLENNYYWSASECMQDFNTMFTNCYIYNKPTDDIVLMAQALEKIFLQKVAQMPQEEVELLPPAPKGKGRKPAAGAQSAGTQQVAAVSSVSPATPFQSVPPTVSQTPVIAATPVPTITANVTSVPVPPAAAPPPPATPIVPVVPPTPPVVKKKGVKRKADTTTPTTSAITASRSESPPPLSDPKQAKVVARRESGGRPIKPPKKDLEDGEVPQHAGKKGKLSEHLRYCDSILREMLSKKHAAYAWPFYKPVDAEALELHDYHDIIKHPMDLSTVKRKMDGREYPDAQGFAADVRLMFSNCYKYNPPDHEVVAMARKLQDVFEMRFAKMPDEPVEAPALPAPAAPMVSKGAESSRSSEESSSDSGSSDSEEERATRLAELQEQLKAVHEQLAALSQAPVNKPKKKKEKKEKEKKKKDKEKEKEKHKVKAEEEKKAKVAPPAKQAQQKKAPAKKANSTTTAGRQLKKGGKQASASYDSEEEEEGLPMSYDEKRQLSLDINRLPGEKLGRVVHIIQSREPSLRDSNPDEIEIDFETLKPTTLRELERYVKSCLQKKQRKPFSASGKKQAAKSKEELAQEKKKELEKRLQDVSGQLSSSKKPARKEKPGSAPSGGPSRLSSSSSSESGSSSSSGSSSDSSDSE
Sequence of SWI/SNF-related matrix-associated actin-dependent regulator of chromatin subfamily A member 4 (Homo sapiens) (P51532 whole entry, the tested form may be a part): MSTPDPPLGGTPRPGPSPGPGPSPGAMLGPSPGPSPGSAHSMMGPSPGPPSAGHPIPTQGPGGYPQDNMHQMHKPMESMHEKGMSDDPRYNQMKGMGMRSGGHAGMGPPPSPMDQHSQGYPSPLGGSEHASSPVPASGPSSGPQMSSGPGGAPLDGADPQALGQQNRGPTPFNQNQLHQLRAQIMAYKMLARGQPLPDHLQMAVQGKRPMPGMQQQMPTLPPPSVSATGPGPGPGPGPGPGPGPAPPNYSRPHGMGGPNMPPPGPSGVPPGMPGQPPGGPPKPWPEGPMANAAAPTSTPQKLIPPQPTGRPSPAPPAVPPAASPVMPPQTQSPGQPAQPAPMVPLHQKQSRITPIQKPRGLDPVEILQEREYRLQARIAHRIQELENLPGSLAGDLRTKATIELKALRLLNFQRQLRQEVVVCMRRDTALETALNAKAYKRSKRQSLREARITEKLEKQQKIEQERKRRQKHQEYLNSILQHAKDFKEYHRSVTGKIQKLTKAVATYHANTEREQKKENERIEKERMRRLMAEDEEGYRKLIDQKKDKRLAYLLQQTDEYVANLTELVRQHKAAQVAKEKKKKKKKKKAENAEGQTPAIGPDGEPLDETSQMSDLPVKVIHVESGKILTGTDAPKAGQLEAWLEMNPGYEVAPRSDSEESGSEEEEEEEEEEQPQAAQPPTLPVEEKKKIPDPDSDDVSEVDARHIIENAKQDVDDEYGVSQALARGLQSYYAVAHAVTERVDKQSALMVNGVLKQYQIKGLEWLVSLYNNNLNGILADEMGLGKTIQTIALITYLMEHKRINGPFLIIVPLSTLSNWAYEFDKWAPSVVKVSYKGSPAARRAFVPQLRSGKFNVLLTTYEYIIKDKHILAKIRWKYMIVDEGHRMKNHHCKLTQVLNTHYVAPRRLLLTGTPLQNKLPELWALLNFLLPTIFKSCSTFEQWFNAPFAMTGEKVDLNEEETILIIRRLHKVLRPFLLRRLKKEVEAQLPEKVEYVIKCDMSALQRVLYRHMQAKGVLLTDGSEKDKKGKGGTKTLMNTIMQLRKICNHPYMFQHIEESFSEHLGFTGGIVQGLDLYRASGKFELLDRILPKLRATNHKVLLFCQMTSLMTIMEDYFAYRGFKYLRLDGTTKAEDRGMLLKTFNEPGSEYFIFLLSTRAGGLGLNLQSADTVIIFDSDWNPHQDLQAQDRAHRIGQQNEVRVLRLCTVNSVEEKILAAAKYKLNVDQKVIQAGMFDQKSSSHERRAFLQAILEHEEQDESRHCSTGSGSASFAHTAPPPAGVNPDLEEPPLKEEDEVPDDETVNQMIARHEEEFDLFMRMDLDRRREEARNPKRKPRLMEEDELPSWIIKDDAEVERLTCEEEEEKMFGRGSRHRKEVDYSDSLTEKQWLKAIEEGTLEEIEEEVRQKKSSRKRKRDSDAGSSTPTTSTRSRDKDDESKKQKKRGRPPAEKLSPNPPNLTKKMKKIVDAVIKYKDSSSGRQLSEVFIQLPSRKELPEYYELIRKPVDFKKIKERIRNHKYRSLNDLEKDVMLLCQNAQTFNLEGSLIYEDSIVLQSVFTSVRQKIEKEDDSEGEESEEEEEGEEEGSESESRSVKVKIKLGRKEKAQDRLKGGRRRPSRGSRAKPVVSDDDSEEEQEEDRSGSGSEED

By inhibition is commonly meant how much of the control response was suppressed. With `C[S+]([O-])c1ccc(-c2nc(-c3ccc(F)cc3)c(-c3ccncc3)[nH]2)cc1` (configuration not stated), the inhibition entry in [1] is “inactive”.

The term pKd denotes −log10 of the Kd, conventionally taken in molar units. As for `CC(=O)NCCCCn1c2c(c3ccccc31)C(=O)NCC2`, the pKd in [2] and in [3] was below 4.12 throughout.

A word on the pIC50: it is the negative decadic logarithm of the IC50, by convention in mol/L. Read a low pIC50 as a high IC50. In the case of `Cc1cc(C)cc(Nc2nccc(-c3c(-c4ccc(F)cc4)nnn3C3CCNCC3)n2)c1`, the pIC50 in data set [4] was 4.29; in [5], 4.44; in [6] it was 4.12; in data set [7], 4.57; in [8], 3.96; in data set [9], 4.37. Besides, the negative-log IC50 (pIC50) in data set [10] is 4.52.

Regarding `Cc1ccc(Nc2nccc(-c3c(-c4ccc(F)cc4)ncn3C3CCNCC3)n2)cc1C`, the pIC50 is 5.33 in [11], below 3.60 in [16] and below 3.60 in [19]. In addition, the inhibition result in data set [12] and in [15] was “Active” each time. In addition, the pKd in [13] is 5.74. In addition, the inhibition entry in data set [14] and in data set [18] was “inactive” throughout. Besides, in [17], the Activity entry is recorded as “Non-Toxic”.

For `Cc1cc(C)cc(Nc2nccc(-c3c(CO)nnn3C3CCNCC3)n2)c1`, the pIC50 in [4] is 3.70; in data set [5] it was 3.96; in data set [6], 3.99; in [8], 3.51; in data set [9], below 3.60; in data set [10] it was 3.59.

As to `Cc1sc2c(c1C)C(c1ccc(Cl)cc1)=N[C@@H](CC(=O)OC(C)(C)C)c1nnc(C)n1-2`, the inhibition entry in [20] is “inactive”.

On to `CC[C@@H]1C(=O)N(C)c2cnc(Nc3ccc(C(=O)NC4CCN(C)CC4)cc3OC)nc2N1C1CCCC1`, for which the inhibition entry in data set [18] was “Active”.

In the case of `C[S+]([O-])c1ccc(-c2nc(-c3ccncc3)c(-c3ccc(F)cc3)[nH]2)cc1` (configuration not stated) [SB-203580], the Activity entry in data set [21] is recorded as “Non-Toxic”.

As to `Cc1cc(C)cc(Nc2nccc(-c3c(C)nnn3C3CCNCC3)n2)c1`, the negative-log IC50 (pIC50) in data set [4] was 6.11; in [5], 5.80; in [6], 6.25; in [7], 5.89; in data set [8] it was 5.62; in data set [9] it was 5.74. The molecule also gave a pIC50 in data set [10] of 4.92.

On to `NC(=O)c1ccc(N(C(N)=O)c2c(F)cccc2F)nc1-c1ccc(F)cc1F` [VX-702], for which the Activity result in [21] is reported as “Non-Toxic”. For the same molecule, in [1], the inhibition result is “inactive”.

Turning to `COc1cc(OC)c2c(=O)[nH]c(-c3cc(C)c(OCCO)c(C)c3)nc2c1`, the figures for the inhibition in data set [22] and in data set [23] were 25% and 40%, respectively. Moreover, the inhibition result in [14] was “Active”.

With `Cc1cc(C)cc(Nc2nccc(-c3c(-c4ccc(F)cc4)ncn3C3CCNCC3)n2)c1`, the inhibition in data set [24] is 40 to 50%; in data set [25], 40 to 50%; in [26], 40 to 50%; in data set [27] it was 50%; in data set [28] it was 40 to 50%. Besides, the pIC50 in data set [4] is 4.95; in [11], 5.46; in data set [5], 5.28; in data set [8] it was below 4.00; in [9] it was 4.54; in data set [10], 4.17. The molecule also had a pIC50 in data set [19] below 3.60. In addition, the Activity result in data set [17] is listed as “Non-Toxic”. For the same molecule, the inhibition entry in data set [18] was “inactive”. Further, the outcome in data set [29] was Active.

As for `Fc1ccc(-c2ncn(C3CCNCC3)c2-c2ccnc(Oc3cc(F)cc(F)c3)n2)cc1`, the pIC50 in data set [11] and in data set [19] was below 3.60 throughout.
